Experiment: Toxicity liver stage against HepG2, at 10uM
Assay type: cell-based
Design: test concentration 10 uM, cell line HepG2-A16-CD81EGFP
Details: human, HepG2-A16-CD81EGFP cells; read-out: INHIBITION
Method in brief: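 Uninfected HepG2-A16-CD81EGFP cells, 3 × 10^3 per well, 1536-well, plated on prespotted compound at 10 μM final, parasite-free screening media added to match infected plates; puromycin 10 μM positive, DMSO 0.5% negative; run in parallel with 48 h PbLuc assay at 37 °C, 5% CO2; viability by CellTiter-Glo luminescence, normalized to controls.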

| Compound | cytotoxicity at 10 µM [%] |
| --- | --- |
| COC(=O)c1cccc2nc([C@H]3CCN(CC(C)C)C3)oc12 | -2.13 |
| CCS(=O)(=O)c1ccc2oc([C@H]3CCN(CC4CCCCC4)C3)nc2c1 | 41 |
| COc1cc(OC)c2c(=O)oc(CC(O)CC(C)=O)cc2c1 (stereo not drawn) | 5.73 |
| Cc1nn2cnnc2c(C)c1CCC(=O)Nc1nc2c(s1)CCC2 | -0.674 |
| Cc1cc(C(=O)Nc2nc3c(s2)CN(S(=O)(=O)C2CC2)CC3)c(C)o1 | 22.7 |
| CCN1CCC2(CN(C(C)=O)CC23CCN(C(=O)N(C)C)CC3)C1=O (stereo not drawn) | 4.88 |
| CC(=O)N1CCC2(CCCN(S(=O)(=O)c3ccccc3)C2)C1 (stereo not drawn) | 0.169 |
| Cc1ccc(C(=O)N2CCC3(CCC(C(=O)NCC4CC4)O3)CC2)o1 (stereo not drawn) | 6.85 |
| Cc1ccc2c(c1)C1(CCNCC1)CC2N1CCOCC1 (stereo not drawn) | -134 |
| CCc1cnc(NC2CCc3c(ccc(=O)n3C)C2)nc1 (stereo not drawn) | -125 |
| CC(=O)N1CC2(CCN(C(=O)CO)CC2)c2cc(C)ccc21 | 9.37 |
| Cc1cccc(S(=O)(=O)N2CCCC3(CCCN3S(C)(=O)=O)C2)c1 (stereo not drawn) | 7.28 |
| Cc1csc([C@H]2C[C@@H]3CCN(Cc4cnn(C)c4)C[C@H]3O2)n1 | -3.9 |
| O=C1CC(c2ccc(C(=O)O)cc2)c2ncn(-c3cccc(Cl)c3)c2N1 (stereo not drawn) | -2.17 |
| O=C(Cc1ccsc1)N1CCn2cc(CN3CCCC3)nc2C1 | -14.2 |
| CSc1nc2ccsc2c(=O)n1CC(=O)NC1CCCC1 | 0.297 |
| NC(=O)c1nc(-c2ccc(Cl)cc2Cl)oc1N | 2.66 |
| CSc1nsc(NC(=O)c2cc(C3CC3)nn2C)n1 | 6.86 |
| COCCN1CCCC(CCCc2ccccn2)(C(N)=O)C1 (stereo not drawn) | -16 |
| COc1ccc(C)cc1C1(CNc2cncc(Cl)n2)CCOCC1 | 7.07 |
| COc1ccnc(N(C)Cc2csc(C)n2)n1 | -2.62 |
| CC(C(=O)N(C)Cc1ccco1)n1cncn1 (stereo not drawn) | 4.4 |
| O=S(=O)(NCCCn1cncn1)c1ccc2c(c1)CCC2 | 3.03 |

| Compound | cytotoxicity at 10 µM [%] |
| --- | --- |
| Cc1ccc2cccc(C(=O)NCCOCC3CC3)c2n1 | -20.3 |
| O=C(NCCOc1cccc(Cl)c1Cl)N1CCC2(CC1)OCCO2 | -3.36 |
| CC(C)(C)c1noc(CCCC(=O)N2CCNC(=O)C2)n1 | -4.28 |
| CSc1ccc(NCC(=O)NCC2CC2)cc1F | 0.936 |
| O=C(NS(=O)(=O)Cc1cc(-c2ccccc2)no1)C1CCOCC1 | -2.85 |
| Cc1ccc(-c2cc(C(=O)NCCN3CCOCC3)n[nH]2)s1 | -6.45 |
| Cc1ccnc(C(NC(=O)c2ncoc2C)C2CC2)n1 (stereo not drawn) | 12.7 |
| Cc1ccc(C(=O)NCCNC(=O)c2cncnc2C)cc1F | 3.91 |
| O=C(NCCNc1ncccn1)NCc1cccc(OC(F)F)c1 | -2.64 |
| Cn1nc(CC(C)(C)C)cc1NC(=O)c1ccc(CNC(N)=O)cc1 | -1.78 |
| Cc1ccsc1CN(C)C(=O)c1ccc(N2CCOCC2)c(F)c1 | 11.1 |
| Cc1ccc(-c2ccsc2C(=O)NC2CCS(=O)(=O)C2)cc1 (stereo not drawn) | 1.07 |
| COc1ccc(NC(=O)NC(C)Cn2cccn2)cn1 (stereo not drawn) | -5.72 |
| CC(C)CC(CCO)CNC(=O)N1CC(C)(C)C1(C)C (stereo not drawn) | -2.48 |
| COCCc1noc(CN2CCCc3cccc(OC)c32)n1 | 5.52 |
| Cc1cnn(C2CCCN(C(=O)c3c(C)oc4nc[nH]c(=O)c34)C2)c1 (stereo not drawn) | -6.62 |
| Cn1ccc(CNC(=O)N2CCCC3(C2)OCCO3)c1 | 7.6 |
| O=C1CCCc2[nH]c(=O)c(C(=O)N(CC3CCCCC3)C3CC3)cc21 | -2.56 |
| CC(C)c1nccn1CCC(=O)N1CCCC1c1cccn1C (stereo not drawn) | -6.66 |
| CCCNC(=O)c1[nH]nc(C2CC2)c1Br | -0.587 |
| CN1CCc2c(NC(=O)NCc3ccccc3Cl)cccc21 | 3.65 |
| CN1CCCN(C(=O)c2ccn3ccnc3c2)CC1 | -2.38 |
| COCCNC(=O)N1CCN(C(=O)Cc2ccccc2F)CC1 | -8.85 |

| Compound | cytotoxicity at 10 µM [%] |
| --- | --- |
| CC(C)c1nnc2n1CCN(Cc1nc3c(F)cccc3[nH]1)C2 | -9.14 |
| Cc1ncsc1C(=O)OCCN1CCCCCC1=O | -4.27 |
| Cc1nc(COc2ccc(S(=O)(=O)N(C)C)cc2)sc1C | -1.13 |
| COc1ncccc1NC(=O)N1CCC(CN2CCOCC2)CC1 | -6.78 |
| CSCC(C)(O)CNC(=O)c1ccc(Br)cc1F (stereo not drawn) | 0.537 |
| Cn1cc(CN(Cc2ccccc2)CC(O)c2cccs2)cn1 (stereo not drawn) | -8.59 |
| COC(=O)c1sccc1NC(=O)C1CCCN1C(=O)c1ccco1 (stereo not drawn) | 20.3 |
| O=C(NCCCn1cccn1)C1(c2ccc(Br)cc2)CC1 | -0.0323 |
| N#Cc1ccc(CNCC(C(=O)N2CCOCC2)c2ccccc2)cc1 (stereo not drawn) | -11.9 |
| O=C(CC1COCCN1)N1CCC2(CCc3ccccc32)CC1 (stereo not drawn) | -148 |
| CC(C)Cc1cn(C2CCN(C(C)CCn3cccn3)CC2)nn1 (stereo not drawn) | -1.8 |
| O=C(NCC1COCCO1)c1csc(Cc2ccccc2)n1 (stereo not drawn) | -0.857 |
| CCOc1ccccc1-n1c(CNC)n[nH]c1=O | -2.98 |
| CC(C)n1cnnc1CN1CCC2(CCCN(C3CCCCC3)C2=O)C1 (stereo not drawn) | -123 |
| CCc1cc(NCCS(=O)(=O)N(C)C)nc(N2CCOCC2)n1 | 1.44 |
| CCn1c(N)nc2cc(C(=O)N3CCCN(C)CC3)cnc21 | -2.43 |
| COCCCC1(CO)CCCN(Cc2ccc(F)c(OC)c2)C1 (stereo not drawn) | -142 |
| Cn1cc(CN(C/C=C/c2ccccc2)C2CC2)cn1 | -10.1 |
| O=c1n(Cc2ncccn2)nc(C2CCNCC2)n1-c1ccccc1 | -9.62 |
| CCC(CO)N(Cc1ccsc1)Cc1cccc(O)c1 (stereo not drawn) | 0.616 |
| COc1cc(C)ccc1OCCN1CC[C@@]2(O)CCNC[C@H]2C1 | -157 |
| CC(C)SCC(=O)N1CCCn2nc(C(=O)Nc3ccccc3)cc2C1 | 3.19 |
| CCn1nc(C)c(CN(CCOC)C(=O)c2ccc(=O)[nH]n2)c1C | -2.27 |

| Compound | cytotoxicity at 10 µM [%] |
| --- | --- |
| CCCNC(=O)N1CCc2ccc(S(=O)(=O)N3CCCC3)cc2C1 | -12.3 |
| Cc1nn(C)c2ncnc(NCc3nncn3C3CCCCC3)c12 | -10.2 |
| Cc1ccc(CN2CCN(C(=O)C3CCC3)[C@@H]3CS(=O)(=O)C[C@@H]32)cc1C | 2.09 |
| O=C(c1cccs1)N1CC(Oc2ccccc2Cl)C1 | 6.89 |
| NC(=O)c1cccc(CC2CCN(C(=O)Cn3cnnn3)C2)c1 (stereo not drawn) | 0.557 |
| Cc1ncc(CC(=O)N2CCCC(COc3ccccc3F)C2)c(=O)[nH]1 (stereo not drawn) | -151 |
| CN(CCc1ccccn1)C(=O)c1cn(CCN2CCNCC2)nn1 | -8.48 |
| CCc1cnc(NCCSc2cnn[nH]2)nc1 | -10.4 |
| COc1ccc(-c2ccccc2CN)c(OC)c1 | 7.35 |
| Cc1nc(CN2CCCN(c3nccs3)CC2)no1 | -3.62 |
| CC(C)OCCCNC(=O)CS(=O)(=O)Cc1cccc(Cl)c1 | 5.44 |
| COC(=O)CNC(=O)c1sc(-c2ccc(Cl)s2)nc1C | -5.63 |
| COc1cccc(-n2nnc(C(=O)N3CCCC(C)C3)c2C)c1 (stereo not drawn) | -5.33 |
| Fc1ccccc1-c1nc(CNCCn2cccn2)cs1 | -9.53 |
| CCCNC(=O)C1CCCN(Cc2csc(C(C)(C)C)n2)C1 (stereo not drawn) | -3.14 |
| CCn1cc(NC(=O)NCC(C)N(C)C2CC2)cn1 (stereo not drawn) | -3.54 |
| c1ncn(CC2CCCCN2Cc2csc(-c3ccsc3)n2)n1 (stereo not drawn) | -2.48 |
| Cc1nc(CSCCC(=O)NCc2ccc(N(C)C)cc2)cs1 | -14.2 |
| CCN1CCOC(CNCc2cccc(OCc3ccccn3)c2)C1 (stereo not drawn) | -13.4 |
| Cc1ncc2c(n1)CCN(CCCc1nc3ccccc3o1)C2 | -18.7 |
| COCCOc1cc(C)ccc1NC(=O)N(C)Cc1cnn(C)c1 | -9.5 |
| CCn1nc2c(cc1=O)CN(Cc1coc(-c3ccccc3)n1)CC2 | -10.9 |
| CCc1nc(CN2CCc3c(ncn3C3CC3)C2)cs1 | -1.59 |

| Compound | cytotoxicity at 10 µM [%] |
| --- | --- |
| CC(C1CC1)N(C)C(=O)c1ccc(-n2ncc(C#N)c2N)cc1 (stereo not drawn) | 3.51 |
| c1cnn(CCN2CCOC(Cn3cccn3)C2)c1 (stereo not drawn) | -10.3 |
| Cc1nc(C)c(C(=O)N2CCCN(Cc3cnn(C)c3)CC2)s1 | -9.58 |
| CC(C)(C)c1cc(C(=O)NCCn2nc3ccccn3c2=O)[nH]n1 | -29.5 |
| CC(c1nc(C2CC2)no1)N1CCN(Cc2cccnc2)CC1 (stereo not drawn) | -6.18 |
| CN(C)CC1CN(Cc2cccc(C#N)c2)Cc2nccn2C1 (stereo not drawn) | -124 |
| Cc1ccc2c(n1)N(CC1CC1)CCN(S(=O)(=O)C1CC1)C2 | 12.4 |
| Cc1occc1C(=O)N1CCC2(CCCN(Cc3nccs3)C2)C1 (stereo not drawn) | -3.32 |
| CN(C)C(=O)N1CCC2(CC1)CN(CC1CC1)CC21CCNC1=O (stereo not drawn) | 3.67 |
| O=C(Cc1cccnc1)N1CCCC2(CCN(C3CCOCC3)C2)C1 (stereo not drawn) | -1.45 |
| COc1c(CNC2CCCOc3ccc(F)cc32)c(C)nn1C (stereo not drawn) | 1.51 |
| CCN(C)c1ncnc2c1CCN(C(=O)N(C)C)CC2 | -0.0197 |
| O=S(=O)(C1CC1)N1C[C@@H]2CN(Cc3ccoc3)CCO[C@@H]2C1 | -142 |
| c1cn(-c2cncc(C3CCNCC3)n2)cn1 | -32.5 |
| O=C(c1ccccn1)N1CCC2(CC1)C(=O)Nc1ccccc12 | -145 |
| Cc1ccc(C(=O)N2CCc3ncnc(-c4cnn(C)c4)c3CC2)cn1 | 7.83 |
| CCN1CCOCC2(CCCN(C(=O)c3ccccc3F)C2)C1 (stereo not drawn) | -4.9 |
| Cc1ccc(CN2CCC3(CC2)CC(CC(=O)NC(C)C)CO3)s1 (stereo not drawn) | -1.72 |
| O=C(c1ccccn1)N1CC[C@H]2[C@H]1CCN2S(=O)(=O)C1CC1 | -123 |
| CC(C)OC(=O)N1C[C@@H]2CC[C@H]1CN(C(=O)c1ccccc1)C2 | 0.608 |
| Cc1noc(C)c1CN1C(=O)[C@@H]2CC[C@H]1CN(Cc1cscn1)C2 | 0.854 |

Reference: ChEMBL document CHEMBL4513216, “Probing the Open Global Health Chemical Diversity Library for Multistage-Active Starting Points for Next-Generation Antimalarials” (ACS Infect Dis, 2020)
